# FXIIa inh: human FXIIa protease inhibitors, primary screen, biochemical, 1536-well. Coagulation factor XII (Homo sapiens), P00748. purified FXIIa, Boc-QGR-AMC fluorogenic substrate, 2 h. inhibition, % at 5 µM. 220,000 compounds, 0.3% hits. AID 800, 2007; in the data active = inhibition above about 40%;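 also: 0% = enzyme with no compound and 100% = blank without enzyme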
# FXIa inh 1536: human FXIa protease inhibitors, primary screen, biochemical, 1536-well; Coagulation factor XI (Homo sapiens), P03951; purified FXIa, Boc-Glu-Ala-Arg-AMC fluorogenic substrate; inhibition, % at 5 µM; 220,000 compounds, 0.14% hits; AID 798, 2007;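 active = inhibition of at least 40%; inactive = inhibition below 40%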;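 also: fluorescence of freed AMC excited at 355 nm; 0% = enzyme without compound and 100% = no enzyme blank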
# Thrombin inh: human alpha-thrombin inhibitors, primary screen, counter-screen for coagulation protease inhibitor project, biochemical, 1536-well, fluorogenic AMC substrate | inhibition, % at 5 µM | Prothrombin (Homo sapiens), P00734 | 220,000 compounds, 0.26% hits | Boc-VPR-AMC fluorogenic substrate cleavage;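 active = inhibition at or above 40%; inactive = inhibition below 40%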;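 also: 0% = enzyme with no compound and 100% = wells without enzyme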
#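 Test system: human alpha-thrombin protein / Dosing: one concentration per compound, 5 µM, with 0.2% DMSO / Medium: pH 7.5 Tris-saline with Tween 20 / Benchmarks: no-compound enzyme wells and no-enzyme blanks / Read-out basis: percent inhibition of thrombin substrate cleavage / Timing: reaction at room temperature / Measured by: fluorescence, ex 355 nm, em 460 nm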
# KLK5 inh: human KLK5 protease inhibitors, primary screen, biochemical, 1536-well. inhibition, % at 5 µM. 210,000 compounds, 0.59% hits. recombinant hK5, fluorogenic AMC substrate cleavage;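 active = inhibition of 40% or more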;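 also: 0% = enzyme controls without compound and 100% = no-enzyme blanks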
# Target sequence (Q9Y337 67-293 limits assumed): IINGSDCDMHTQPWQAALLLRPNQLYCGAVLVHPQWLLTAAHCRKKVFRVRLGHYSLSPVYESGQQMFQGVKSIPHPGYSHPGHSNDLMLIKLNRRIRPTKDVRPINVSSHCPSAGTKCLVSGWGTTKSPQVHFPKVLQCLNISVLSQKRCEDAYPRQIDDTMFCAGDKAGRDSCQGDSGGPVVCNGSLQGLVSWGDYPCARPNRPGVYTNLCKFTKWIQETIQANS
# Furin inh: human furin inhibitors, primary screen, biochemical, fluorescence intensity; purified furin, fluorogenic substrate cleavage; 220,000 compounds, 0.061% hits; P09958; AID 463115, 2010; inhibition, % at 20 µM or 30 µM; in the data active = inhibition above about 25%
# * marks the source's active call; other numbers are inactive results; · = no result given. Shown are actives, neighbours in structure and some others; about 1.1% of the full set was active somewhere.
SMILES,FXIIa inh,FXIa inh 1536,Thrombin inh,KLK5 inh,Furin inh
CN(C)c1ccc(CNc2nc(-c3ccccc3)nn2S(C)(=O)=O)cc1,3.3,-8.3,-7.1,-11.5,-12.9
COCCNC(=O)CSc1nc2ccc(N3CCOCC3)cc2c(=O)n1Cc1ccc(OC)cc1,-7.0,-6.0,2.7,103.1*,6.8
CSc1ccc(S(=O)(=O)N(C)Cc2ccccc2)cc1,0.5,-3.5,3.2,-7.1,-13.2
Cc1cc(NC(=O)COc2nnc(-c3ccccc3)c3ccccc23)no1,23.1,7.0,12.8,57.7*,-17.0
CCC(=O)Nc1cccc(C(=O)c2ccc(C)c(C)c2)c1,-2.6,-3.6,1.5,-20.3,-19.7
CC1CCOC2(O1)C(=O)Nc1ccccc12 (stereo not drawn),66.5*,31.4,21.9,41.0*,-15.7
COc1ccc(CNC(=O)CCC(=O)N2CCN(S(=O)(=O)c3ccc(Cl)cc3)CC2)cc1,0.4,-3.3,-6.3,-4.1,-22.0
CCCC1=C([O-])C2N=CC=CC2=[N+](c2ccccn2)C1=O (stereo not drawn),8.1,9.7,-4.3,4.1,-15.8
O=C(O)c1ccccc1-c1ccccc1C(=O)NCc1cccc(C(F)(F)F)c1,5.0,-6.2,1.1,-1.3,0.6
CCCOC1OC(=O)c2c1ccc(OC)c2OC (stereo not drawn),8.0,3.0,-10.9,3.8,-14.9
CCOc1ccc(NC(=O)C(C)O)c(NS(=O)(=O)c2ccc(CCNC(C)=O)cc2)c1 (stereo not drawn),-1.1,3.1,104.0*,79.1*,-18.2
COCCn1c(N)c(S(=O)(=O)c2cccs2)c2nc3ccccc3nc21,31.7,-11.7,-8.5,-42.0,-70.9
COC(=O)c1c(NC(=O)c2c(C)noc2C)sc2c1CCCCCC2,3.4,-6.6,-3.5,-21.4,-3.4
COc1cc(Br)cc2cc(C(=O)NCC3CCCO3)c(=O)oc12 (stereo not drawn),1.8,-16.0,-7.8,-7.9,1.5
C/C(=N\NC(=O)c1cccc(N/N=C(\C)c2ccccc2)c1)c1ccccc1,63.4*,18.5,27.2,28.8,-11.9
Cc1sc2c(c1C)CN(CCN1CCOCC1)CN2C(=O)c1ccccc1,7.0,-1.8,-7.1,-1.3,-20.8
CC(C)c1ccc(-c2c(C#N)c(N)nc(SCC(=O)N3CCCCCC3)c2C#N)cc1,5.0,-5.5,41.1*,-2.4,-12.0
O=C(CCC1CCCN(Cc2ccc3c(c2)CCO3)C1)NCc1ccc(F)c(F)c1 (stereo not drawn),2.8,-3.8,-16.6,-2.4,-26.8
COC(=O)c1ccc(NC2CC(=O)N(c3ccccc3C)C2=O)cc1 (stereo not drawn),31.4,-0.8,45.3*,26.8,0.5
CCOC(=O)Cc1csc(NC(=O)c2c(O)c3c(n(CC(C)C)c2=O)CCCC3)n1,-2.0,-6.8,-7.2,15.1,-9.9
FC(F)C(F)(F)C(F)(F)C(F)(F)c1cc(-c2ccccc2)n[nH]1,50.3*,50.3*,0.9,-11.4,-5.7
COc1cc(CN2CCN(C(C)C)C(CCO)C2)ccc1OCc1ccccc1 (stereo not drawn),4.4,1.0,-10.9,-0.3,-16.2
C=CCNC(=O)CN(c1ccc(F)cc1)S(=O)(=O)c1ccc(OC)cc1,54.5*,12.0,-2.1,3.7,-25.0
Cc1cc(NS(=O)(=O)c2ccc(N3C(=O)C4C5C=CC(C5)C4C3=O)cc2)nc(C)n1 (stereo not drawn),4.5,66.8*,0.2,-9.8,-14.0
S=C1NC2=C(C(c3ccc(Br)cc3)N1)N1CCC2CC1 (stereo not drawn),22.7,3.1,20.4,75.6*,-15.1
SMILES,FXIIa inh,FXIa inh 1536,Thrombin inh,KLK5 inh,Furin inh
COc1cc(/C=C2/C(=O)NN(c3cccc(C)c3)C2=O)ccc1OC(=O)c1ccco1,11.6,19.1,5.8,60.2*,-15.0
COc1ccc(/C=C/C(=O)OCC(=O)Nc2ccc(N3CCOCC3)cc2)cc1,21.3,6.5,19.9,82.4*,-2.0
C=CCNC(=S)/N=c1/ccccn1CC,7.0,-0.3,-5.9,0.1,-15.5
COc1ccccc1N=Cc1nc(-c2ccccc2)oc1OC(C)=O,31.4,43.5*,26.0,-4.5,-3.1
O=C1NC(=Nc2cccc(O)c2)S/C1=C\c1cccnc1,19.3,29.2,22.8,65.9*,-2.2
CC(=O)c1ccc(S(=O)(=O)Nc2ccc(-c3cn4c(n3)SCC4)cc2)cc1,5.4,-0.1,42.0*,4.3,-18.3
Cc1ccnc(NC(=O)c2ccc([N+](=O)[O-])o2)c1,10.1,12.2,100.9*,19.8,-14.3
O=C(c1ccccc1)n1nc(-c2ccccc2)nc1NCc1ccco1,9.9,-1.1,72.9*,15.3,-4.8
COc1cc(N(C)C)c([N+](=O)[O-])cc1C(=O)N1CCOCC1,-1.4,-4.7,-0.3,-3.9,-11.2
COc1cccc(C(=O)OCCN2CCOCC2)c1,32.1,50.7*,-3.0,35.5,-10.7
Cc1cccc(CCNC(=O)C2CCN(S(=O)(=O)c3ccccc3)CC2)c1,6.2,-2.9,-0.1,-3.2,-27.5
CCOC(=O)N1CCN(C(=O)c2ccccc2N(C)S(C)(=O)=O)CC1,-4.2,-4.7,54.7*,-13.9,-17.9
COC(=O)c1cccc(NC(=O)NC(=O)c2ccc(Cl)cc2)c1,23.7,11.1,12.2,70.4*,-2.2
CC(NC(=O)Nc1nnc(C(F)(F)F)s1)(C(F)(F)F)C(F)(F)F,40.1*,19.9,2.8,-0.5,-13.5
CC(=O)Nc1cc(-c2ccc(Cl)cc2)nn1-c1ccccc1,11.2,4.4,1.3,-4.3,27.6*
Cc1cc2c(C)nc(N/N=C/c3ccc([N+](=O)[O-])cc3)nc2o1,8.7,12.7,12.0,49.5*,-3.0
N#CCC(=O)N/N=C/c1ccc(OCC(=O)Nc2ccc(F)cc2)cc1,11.3,-1.2,-0.4,-3.2,-13.0
C#CCOc1ccccc1C(N)=O,6.6,1.6,-6.9,0.0,-21.9
CCC(Sc1nc2sc(C(=O)OC)c(C)c2c(=O)n1N)C(=O)NCC1CCCO1 (stereo not drawn),29.2,14.1,18.2,43.4*,-21.3
O=C(NC1CCCCC1)c1ccc(S(=O)(=O)N2CCCCC2)cc1,4.2,4.1,-2.9,16.7,-17.7
CCCCNC(=O)CC(NS(=O)(=O)c1ccc(C)cc1)c1ccco1 (stereo not drawn),14.4,9.8,0.6,-0.4,-21.2
CC(=O)Oc1oc(-c2ccccc2)nc1C=Nc1ccc(N(C)C)cc1,26.5,6.1,19.3,9.1,-8.7
O=C(CN1C(=O)NC2NC(=O)NC21)N/N=C/c1ccccc1F (stereo not drawn),5.8,-2.2,-0.1,1.9,-34.8
CC1(C)CC(=O)C(N=Nc2ccc(Br)cc2)=C(O)C1,75.3*,26.0,18.9,24.7,4.6
